# Measurements from ChEMBL document CHEMBL5303300, “EUbOPEN Chemogenomics Library - Multiplex” (2023).
# Several values for one entry are separate records, joined by “and”; a condition that tells them apart may be missing. Equal values may be shown once.
# Tested on: U2OS
# Test: Multiplex assay against U2OS
# Type: toxicity, cell-based
# Details: human, number of replicates 2
# Method in brief: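 At seeding, live cells were stained with Hoechst33342, BioTracker Green Microtubule Cytoskeleton Dye, MitoTracker Red and Annexin V Alexa Fluor 680. After compound addition they were imaged on a CQ1 microscope at 37°C and 5% CO2, and CellPathfinder machine-learning gating sorted them into Hoechst high-intensity objects or normal cells, with normal cells further split into healthy, pyknosed or fragmented nuclei and pyknosed cells into mitotic or apoptotic. Tubulin, mitochondrial-mass and membrane-permeability phenotypes are given as per cents of cells with healthy nuclei.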
# [1] = 12 h, 1 µM, compound concentration 1 uM
# [2] = 12 h, 10 µM, compound concentration 10 uM
# [3] = 24 h, 1 µM, compound concentration 1 uM
# [4] = 24 h, 10 µM, compound concentration 10 uM
# [5] = 48 h, 1 µM, compound concentration 1 uM
# [6] = 48 h, 10 µM, compound concentration 10 uM
structure (smiles),measurement,setting,value
CC(C)NC(=O)[C@H]1CCC[C@H]1Nc1nc(Nc2ccc(C(=O)N(C)C3CCN(C)CC3)cc2)ncc1Cl,Population Apoptotic (%),[1],75% and 60%
same,Population Fragmented Nuclei (%),[1],17% and 6%
same,Population Healthy Nuclei (%),[1],72% and 81%
same,Population Hoechst High Intensity Objects (%),[1],0%
same,Population Membrane Permeable-Phenotype (%),[1],0% and 2%
same,Population Mitochondria Different-Phenotype (%),[1],0%
same,Population Mitotic Cells (%),[1],25% and 40%
same,Population Normal (%),[1],100% and 99%
same,Population Pyknosed Nuclei (%),[1],10% and 12%
same,Population Tubulin-Different-Phenotype (%),[1],65% and 57%
same,Population Apoptotic (%),[2],100% and 69%
same,Population Healthy Nuclei (%),[2],65% and 73%
same,Population Hoechst High Intensity Objects (%),[2],0%
same,Population Membrane Permeable-Phenotype (%),[2],13% and 18%
same,Population Mitochondria Different-Phenotype (%),[2],0% and 15%
same,Population Normal (%),[2],100%
same,Population Pyknosed Nuclei (%),[2],8% and 20%
same,Population Tubulin-Different-Phenotype (%),[2],40% and 36%
same,Population Apoptotic (%),[3],42% and 87%
same,Population Fragmented Nuclei (%),[3],8% and 3%
same,Population Healthy Nuclei (%),[3],70% and 83%
same,Population Hoechst High Intensity Objects (%),[3],0%
same,Population Membrane Permeable-Phenotype (%),[3],4% and 1%
same,Population Mitochondria Different-Phenotype (%),[3],0%
same,Population Normal (%),[3],100%
same,Population Pyknosed Nuclei (%),[3],20% and 12%
same,Population Tubulin-Different-Phenotype (%),[3],58% and 61%
same,Population Apoptotic (%),[4],75% and 82%
same,Population Healthy Nuclei (%),[4],43% and 65%
same,Population Hoechst High Intensity Objects (%),[4],0%
same,Population Membrane Permeable-Phenotype (%),[4],15% and 13%
same,Population Mitochondria Different-Phenotype (%),[4],46% and 31%
same,Population Mitotic Cells (%),[4],25% and 17%
same,Population Normal (%),[4],100%
same,Population Pyknosed Nuclei (%),[4],13% and 28%
same,Population Tubulin-Different-Phenotype (%),[4],53% and 45%
same,Population Apoptotic (%),[5],72% and 90%
same,Population Fragmented Nuclei (%),[5],10% and 18%
same,Population Healthy Nuclei (%),[5],64% and 58%
same,Population Hoechst High Intensity Objects (%),[5],0%
same,Population Membrane Permeable-Phenotype (%),[5],5% and 0%
same,Population Mitochondria Different-Phenotype (%),[5],0%
same,Population Mitotic Cells (%),[5],27% and 10%
same,Population Normal (%),[5],99% and 100%
same,Population Pyknosed Nuclei (%),[5],24% and 23%
same,Population Tubulin-Different-Phenotype (%),[5],68% and 48%
same,Population Apoptotic (%),[6],90% and 89%
same,Population Hoechst High Intensity Objects (%),[6],0%
same,Population Membrane Permeable-Phenotype (%),[6],0% and 25%
same,Population Mitotic Cells (%),[6],10%
same,Population Normal (%),[6],100% and 99%
same,Population Pyknosed Nuclei (%),[6],38% and 51%
same,Population Tubulin-Different-Phenotype (%),[6],50% and 52%
COC(=O)Nc1nc2c(s1)-c1c(c(-c3cccnc3)nn1-c1ccc(C3(N(C)C)CC3)cc1)CC2.Cl.Cl,Population Apoptotic (%),[1],100% and 85%
same,Population Healthy Nuclei (%),[1],44% and 73%
same,Population Hoechst High Intensity Objects (%),[1],0%
same,Population Mitochondria Different-Phenotype (%),[1],3% and 12%
same,Population Mitotic Cells (%),[1],0% and 14%
same,Population Normal (%),[1],100% and 99%
same,Population Pyknosed Nuclei (%),[1],4% and 13%
same,Population Tubulin-Different-Phenotype (%),[1],51% and 39%
same,Population Apoptotic (%),[2],58% and 63%
same,Population Fragmented Nuclei (%),[2],96% and 73%
same,Population Hoechst High Intensity Objects (%),[2],0%
same,Population Membrane Permeable-Phenotype (%),[2],28% and 26%
same,Population Mitochondria Different-Phenotype (%),[2],7% and 15%
same,Population Mitotic Cells (%),[2],41% and 36%
same,Population Normal (%),[2],100% and 99%
same,Population Pyknosed Nuclei (%),[2],1% and 6%
same,Population Tubulin-Different-Phenotype (%),[2],32% and 49%
same,Total Cell Count,[2],1083 and 863
same,Population Apoptotic (%),[3],83% and 77%
same,Population Healthy Nuclei (%),[3],31% and 74%
same,Population Hoechst High Intensity Objects (%),[3],0% and 1%
same,Population Membrane Permeable-Phenotype (%),[3],5%
same,Population Mitochondria Different-Phenotype (%),[3],0% and 16%
same,Population Mitotic Cells (%),[3],16% and 22%
same,Population Normal (%),[3],100% and 98%
same,Population Pyknosed Nuclei (%),[3],9% and 17%
same,Population Tubulin-Different-Phenotype (%),[3],55% and 39%
same,Population Apoptotic (%),[4],75% and 71%
same,Population Fragmented Nuclei (%),[4],96% and 74%
same,Population Hoechst High Intensity Objects (%),[4],0%
same,Population Membrane Permeable-Phenotype (%),[4],25% and 13%
same,Population Mitochondria Different-Phenotype (%),[4],21% and 20%
same,Population Mitotic Cells (%),[4],25% and 28%
same,Population Normal (%),[4],99%
same,Population Pyknosed Nuclei (%),[4],1% and 8%
same,Population Tubulin-Different-Phenotype (%),[4],40% and 45%
same,Total Cell Count,[4],1253 and 958
same,Population Apoptotic (%),[5],85% and 76%
same,Population Healthy Nuclei (%),[5],31% and 63%
same,Population Hoechst High Intensity Objects (%),[5],0%
same,Population Membrane Permeable-Phenotype (%),[5],19% and 10%
same,Population Mitochondria Different-Phenotype (%),[5],9% and 14%
same,Population Mitotic Cells (%),[5],14% and 23%
same,Population Normal (%),[5],100% and 99%
same,Population Pyknosed Nuclei (%),[5],10% and 28%
same,Population Tubulin-Different-Phenotype (%),[5],66% and 45%
same,Population Apoptotic (%),[6],66% and 70%
same,Population Fragmented Nuclei (%),[6],95% and 76%
same,Population Hoechst High Intensity Objects (%),[6],0%
same,Population Membrane Permeable-Phenotype (%),[6],13% and 23%
same,Population Mitochondria Different-Phenotype (%),[6],13% and 26%
same,Population Mitotic Cells (%),[6],33% and 30%
same,Population Normal (%),[6],100% and 99%
same,Population Pyknosed Nuclei (%),[6],2% and 10%
same,Population Tubulin-Different-Phenotype (%),[6],50% and 51%
same,Total Cell Count,[6],1346 and 1010
